We go through 22 compounds from ChEMBL document CHEMBL4190405, “Scaffold-Hopping Approach To Discover Potent, Selective, and Efficacious Inhibitors of NF-κB Inducing Kinase” (J Med Chem, 2018).

Each structure is given as a SMILES string. Converted amounts (≈) assume the structure as drawn. Bounds are passed on as bounds.

Data set [1] is described as follows: Lipophilicity, log D of the compound at pH 7.4 by LC-MS based shake flask method. The note with it: buffer. Format: physicochemical. Put shortly:
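LogD at pH 7.4 measured by a high-throughput microscale shake-flask method with LC-MS/MS quantitation.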

Data set [2] is described as follows: Volume of distribution in Beagle dog. It counts as ADME, organism-based, Canis lupus familiaris. The note with it: in vivo.
A short description of data set [3]: Kinetic solubility of the compound. It counts as physicochemical. The settings on record: read-out: Kinetic_solubility.
The nature of data set [4]: Apparent permeability from basolateral to apical side in MDCK cells. The settings on record: dog. Format: ADME, cell-based, Canis lupus familiaris.
Data set [5] is described as follows: Apparent permeability from apical to basolateral side in MDCK cells. Format: ADME, cell-based, Canis lupus familiaris. The note with it: dog.
The nature of data set [6]: Volume of distribution in cynomolgus monkey. The note with it: in vivo. Format: ADME, organism-based, Macaca fascicularis.
Data set [7] can be described thus: Oral bioavailability in CD-1 mouse at 5 mg/kg via gavage administered as single dose. The note with it: in vivo. It counts as ADME, organism-based.
Data set [8] is described as follows: Volume of distribution in Sprague-Dawley rat. Format: ADME, organism-based. The settings on record: in vivo.
Data set [9] can be described thus: Oral bioavailability in Beagle dog at 5 mg/kg via gavage administered as single dose. The note with it: in vivo. Format: ADME, organism-based, Canis lupus familiaris.
Data set [10] in a line: Oral bioavailability in Sprague-Dawley rat at 5 mg/kg via gavage administered as single dose. It counts as ADME, organism-based. The settings on record: in vivo.
Data set [11] is described as follows: Volume of distribution in CD-1 mouse. The note with it: in vivo. It counts as ADME, organism-based.
Data set [12] can be described thus: Oral bioavailability in cynomolgus monkey at 5 mg/kg via gavage administered as single dose. Format: ADME, organism-based, Macaca fascicularis. The note with it: in vivo.

Regarding `CN1CC[C@@](O)(C#Cc2ccnc(-n3ccc(C(N)=O)n3)c2)C1=O`, in data set [1], the logD was determined as 0.61. Same read-out and setting: for `CN1CC[C@@](O)(C#Cc2ccnc(-n3nc(C(N)=O)cc3N)c2)C1=O` the value was 2. Still for that read-out and setting: with `COc1cnc2c(c1)c(C(N)=O)nn2-c1cccc(C#C[C@]2(O)CCN(C)C2=O)c1` the figure was 1.9; with `CN1CC[C@@](O)(C#Cc2cccc(-c3nc(C(N)=O)c4ccccn34)c2)C1=O`, 1.3; with `COc1ccc2c(-c3cccc(C#C[C@]4(O)CCN(C)C4=O)c3)nc(C(N)=O)n2c1`, 2.4. Regarding `CN1CC[C@@](O)(C#Cc2cccc(-n3cc(C(N)=O)c4cccnc43)c2)C1=O`, in data set [1], the logD worked out at 2.4. Same read-out and setting: with `CN1CC[C@@](O)(C#Cc2cccc(-n3nc(C(N)=O)c4cc(F)ccc43)c2)C1=O` the figure was 2.6; with `CN1CC[C@@](O)(C#Cc2cccc(-n3nc(C(N)=O)c4cccnc43)c2)C1=O`, 1.6. The same measure, in the same setting: with `CCOc1ccn2c(-c3cccc(C#C[C@]4(O)CCN(C)C4=O)c3)nc(C(N)=O)c2c1` the figure was 1.9; with `CN1CC[C@@](O)(C#Cc2cccc(-c3ccnc(C(N)=O)n3)c2)C1=O`, 1.6. `CN1CC[C@@](O)(C#Cc2ccnc(-n3nc(C(N)=O)c4ccccc43)c2)C1=O`: the logD in [1] is 1.9. In [1], `CN1CC[C@@](O)(C#Cc2cccc(-c3cccc(C(N)=O)n3)c2)C1=O` gave a logD of 1.6.

Consider `COc1cc(C(N)=O)nc(-c2cccc(C#C[C@]3(O)CCN(C)C3=O)c2)c1`, for which the Vd in [2] turned out to be 0.778 L/kg; in data set [6] it was 1.39 L/kg; in data set [8] it was 1.35 L/kg; in data set [11] it was 1.58 L/kg. In data set [3], the solubility kinetic was 139 µM (≈ 50.8 µg/mL). In addition, the Papp B→A in data set [4] was determined as 10.2 ×10⁻⁶ cm/s. Moreover, in [5], the Papp A→B is 7.3 ×10⁻⁶ cm/s. The bioavailability was 54% in data set [7], 56% in [9], 97% in [10] and above 100% in data set [12]. In [1], the logD turned out to be 1.9.

For the compound `CN1CC[C@@](O)(C#Cc2cccc(-n3nc(C(N)=O)c4ccccc43)c2)C1=O`, the logD in [1] was 2.1. Same read-out and setting: with `CN1CC[C@@](O)(C#Cc2cccc(-c3cccc(C(N)=O)c3)c2)C1=O` the figure was 1.6. On the same count and under the same terms, for `COc1cc(C(N)=O)nc(-c2cccc(C#C[C@]3(O)CCN(C)C3=O)c2)n1` the value was 1.8; for `CN1CC[C@@](O)(C#Cc2cccc(-c3cc4ccccc4c(C(N)=O)n3)c2)C1=O`, 2.5; for `CN1CC[C@@](O)(C#Cc2ccnc(-n3nc(C(N)=O)cc3C3CC3)c2)C1=O`, 2. `CN1CC[C@@](O)(C#Cc2ccnc(-n3nc(C(N)=O)c4c3CCCC4)c2)C1=O` displayed a logD in [1] of 1.9.

In turn, `CN1CC[C@@](O)(C#Cc2cccc(-c3ccc(N)c(C(N)=O)n3)c2)C1=O` showed a logD in data set [1] of 1.7.

As for `CN1CC[C@@](O)(C#Cc2cccc(-c3nc(C(N)=O)n4ccccc34)c2)C1=O`, the logD in data set [1] was 2.2. On the same count and under the same terms, for `CN1CC[C@@](O)(C#Cc2cccc(-c3cncc(C(N)=O)n3)c2)C1=O` the value was 1.

What is called logD is the decadic logarithm of the distribution of all forms, ionised or not, between an organic phase and buffer at a given pH. The term Vd denotes a proportionality between amount in the body and measured concentration, not a real space. The Papp B→A is the apparent permeability from the basolateral to the apical side of a cell layer. What is called Papp A→B is how fast a substance crosses the layer from the apical side. As usually defined, the bioavailability is the share of a dose that reaches the circulation, judged against a reference dose that is usually intravenous.
